Laboratory results from article PMC5131535 (ACS chemical neuroscience, 2016).
Where “and” joins values, the source holds several entries; their conditions need not be identical. Equal values may be shown once. Entries after “also recorded” stand apart in the source; their conditions may differ.

Tests used:
[1] = plasma
Kir7.1 pore mutants [2] = biological target: Kir7.1 pore mutants (Homo sapiens, UniProt O60928, A161S); type: cell-based; details: 3 µM, -120 mV
In short: (§1)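 Single pore-lining residues were mutated on a WT or M125R Kir7.1 background and expressed transiently with EGFP in HEK-293T cells. The whole-cell step-ramp protocol from a −75 mV holding potential was used, with test compound at 3 µM. Read-out was % inhibition of current at −120 mV, mean ± SEM, tested against the respective parent channel (P < 0.05).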

Kir7.1 pore mutants [3] = biological target: Kir7.1 pore mutants (Homo sapiens, UniProt O60928, T153C); type: cell-based; details: 3 µM, -120 mV
Sequence of Kir7.1 pore mutants (Homo sapiens, UniProt O60928, T153C) (O60928 whole entry T153C): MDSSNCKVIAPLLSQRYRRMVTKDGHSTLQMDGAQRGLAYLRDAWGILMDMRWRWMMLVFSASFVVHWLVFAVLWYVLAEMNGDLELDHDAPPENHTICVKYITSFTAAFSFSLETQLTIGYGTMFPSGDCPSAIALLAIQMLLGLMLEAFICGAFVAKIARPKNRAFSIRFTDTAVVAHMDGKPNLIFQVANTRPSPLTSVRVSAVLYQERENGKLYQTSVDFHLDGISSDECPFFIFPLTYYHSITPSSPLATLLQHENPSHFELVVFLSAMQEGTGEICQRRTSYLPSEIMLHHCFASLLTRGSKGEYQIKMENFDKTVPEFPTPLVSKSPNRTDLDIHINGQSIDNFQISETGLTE
In short: as §1

Kir7.1 pore mutants [4] = biological target: Kir7.1 pore mutants (Homo sapiens, UniProt O60928, L146V); type: cell-based; details: 3 µM, -120 mV
Sequence of Kir7.1 pore mutants (Homo sapiens, UniProt O60928, L146V) (O60928 whole entry L146V): as the sequence (O60928 whole entry T153C) above, with L146V, C153T counted along it
In short: as §1

Kir7.1 pore mutants [5] = type: cell-based, human; details: 3 µM, -120 mV
In short: as §1

Kir7.1 pore mutants [6] = biological target: Kir7.1 pore mutants (Homo sapiens, UniProt O60928, I160M); type: cell-based; details: 3 µM, -120 mV
Sequence of Kir7.1 pore mutants (Homo sapiens, UniProt O60928, I160M) (O60928 whole entry I160M): as the sequence (O60928 whole entry T153C) above, with C153T, I160M counted along it
In short: as §1

Kir7.1 E149Q/M125R = Kir7.1 E149Q/M125R (Homo sapiens, UniProt O60928, E149Q/M125R); assay: Whole-cell patch clamp, Kir7.1 E149Q/M125R mutant; type: cell-based; details: -120 mV
Sequence of Kir7.1 E149Q/M125R (O60928 whole entry M125R/E149Q, the tested form may be a part): as the sequence (O60928 whole entry T153C) above, with M125R, E149Q, C153T counted along it
In short: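 Human Kir7.1 (WT or mutant) was transiently co-transfected with EGFP into HEK-293T cells, which were replated next day on poly-L-lysine coverslips. Whole-cell clamp used bath 5 mM KCl, pH 7.4, and pipette 135 mM KCl, pH 7.3. Cells were held at −75 mV, stepped 500 ms to −120 mV, then ramped to 120 mV, every 5 s. Increasing test-compound doses were superfused, then BaCl₂ block; current read at −120 mV; variable-slope Hill fit, mean of n = 5.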

Kir1.1 = Kir1.1 (Rattus norvegicus, UniProt P35560); assay: Tl+ flux selectivity assay, Kir1.1; type: cell-based
Sequence of Kir1.1 (P35560 whole entry): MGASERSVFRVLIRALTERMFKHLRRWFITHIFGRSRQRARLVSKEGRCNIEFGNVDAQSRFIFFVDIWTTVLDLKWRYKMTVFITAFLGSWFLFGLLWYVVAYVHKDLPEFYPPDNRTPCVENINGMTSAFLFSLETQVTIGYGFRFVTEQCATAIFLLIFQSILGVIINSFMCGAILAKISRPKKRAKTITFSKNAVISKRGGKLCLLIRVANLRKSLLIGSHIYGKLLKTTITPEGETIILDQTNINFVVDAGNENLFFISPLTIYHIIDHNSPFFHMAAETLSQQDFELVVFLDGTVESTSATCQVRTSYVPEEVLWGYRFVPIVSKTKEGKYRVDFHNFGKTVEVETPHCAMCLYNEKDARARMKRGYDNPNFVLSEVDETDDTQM
In short: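 Tetracycline-inducible stable T-REx-HEK-293 lines, induced overnight with 1 µg/ml tetracycline in DMEM/10% dialyzed FBS. Cells loaded 1 hr with 1.2 µM Thallos-AM in HBSS/20 mM HEPES pH 7.3 with 0.01% Pluronic F-127. Baseline fluorescence (ex 470, em 540 nm) read at 1 Hz before adding stimulus buffer with 1.8 mM Tl₂SO₄. Traces normalized to first point and vehicle-subtracted; slope taken 5–20 s post-Tl⁺; IC50 by nonlinear regression of CRCs.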

[7] = plasma; remark: listed apart in the source
Kir3.1/3.2 = biological target: T1, Kir3.1/3.2 (Homo sapiens, UniProt P48051+P48549); assay: Tl+ flux selectivity assay, Kir3.1/3.2; type: cell-based; details: for Kir Channel Selectivity (Fold) 3.1/3.2: Thallium flux, Kir7.1 over Kir3.1/3.2
T1 sequence (P48549 1-501): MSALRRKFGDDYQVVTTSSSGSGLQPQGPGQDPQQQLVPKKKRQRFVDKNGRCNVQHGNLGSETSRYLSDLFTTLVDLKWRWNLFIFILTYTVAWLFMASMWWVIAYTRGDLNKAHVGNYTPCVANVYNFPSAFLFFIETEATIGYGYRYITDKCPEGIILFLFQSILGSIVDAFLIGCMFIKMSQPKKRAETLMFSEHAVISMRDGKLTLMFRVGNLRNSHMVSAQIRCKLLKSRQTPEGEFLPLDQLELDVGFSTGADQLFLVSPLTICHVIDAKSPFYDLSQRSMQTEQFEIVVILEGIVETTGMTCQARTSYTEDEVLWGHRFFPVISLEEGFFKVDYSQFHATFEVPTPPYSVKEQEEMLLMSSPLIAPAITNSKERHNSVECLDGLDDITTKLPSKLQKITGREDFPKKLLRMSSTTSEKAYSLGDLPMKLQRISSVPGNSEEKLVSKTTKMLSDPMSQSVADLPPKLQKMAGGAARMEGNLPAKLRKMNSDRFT
T1 sequence (P48051 1-423): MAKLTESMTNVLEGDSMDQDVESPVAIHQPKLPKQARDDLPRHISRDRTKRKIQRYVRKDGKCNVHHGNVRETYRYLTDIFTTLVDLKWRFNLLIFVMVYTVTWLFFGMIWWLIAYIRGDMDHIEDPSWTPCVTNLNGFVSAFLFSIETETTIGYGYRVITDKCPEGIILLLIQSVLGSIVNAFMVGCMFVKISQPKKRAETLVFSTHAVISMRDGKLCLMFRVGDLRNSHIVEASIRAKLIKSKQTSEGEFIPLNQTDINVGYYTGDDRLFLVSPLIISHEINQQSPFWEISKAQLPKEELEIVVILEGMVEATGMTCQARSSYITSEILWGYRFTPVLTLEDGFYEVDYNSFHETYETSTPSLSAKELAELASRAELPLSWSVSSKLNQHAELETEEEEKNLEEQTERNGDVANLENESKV

Kir2.3 = biological target: T2, Kir2.3 (Homo sapiens, UniProt P48050); assay: Tl+ flux selectivity assay, Kir2.3; type: cell-based; details: for Kir Channel Selectivity (Fold) 2.3: Thallium flux, Kir7.1 over Kir2.3
T2 sequence (P48050 1-445): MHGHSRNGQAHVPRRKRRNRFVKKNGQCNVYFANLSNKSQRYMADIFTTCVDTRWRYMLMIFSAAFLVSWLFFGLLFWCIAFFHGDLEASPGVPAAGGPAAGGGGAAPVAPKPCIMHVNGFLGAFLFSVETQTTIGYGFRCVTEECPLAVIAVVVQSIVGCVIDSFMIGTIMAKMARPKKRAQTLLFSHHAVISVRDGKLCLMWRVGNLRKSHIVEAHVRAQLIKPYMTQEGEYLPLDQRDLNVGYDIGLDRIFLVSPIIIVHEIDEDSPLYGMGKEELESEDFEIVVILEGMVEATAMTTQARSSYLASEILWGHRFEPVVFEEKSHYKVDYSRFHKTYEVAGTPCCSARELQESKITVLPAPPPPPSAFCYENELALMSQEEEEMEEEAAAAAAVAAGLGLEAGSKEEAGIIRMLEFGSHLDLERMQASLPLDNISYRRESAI

[8] = test system: voltage-gated sodium channel; assay: Lead Profiling Screen; type: binding; details: significant interaction
L-type calcium channel = assay: Lead Profiling Screen; type: binding; details: significant interaction
Dopamine D2S receptor = Dopamine D2S receptor (Homo sapiens, UniProt P14416); assay: Lead Profiling Screen; type: binding; details: significant interaction
Sequence of Dopamine D2S receptor (P14416 1-414 isoform P14416-2): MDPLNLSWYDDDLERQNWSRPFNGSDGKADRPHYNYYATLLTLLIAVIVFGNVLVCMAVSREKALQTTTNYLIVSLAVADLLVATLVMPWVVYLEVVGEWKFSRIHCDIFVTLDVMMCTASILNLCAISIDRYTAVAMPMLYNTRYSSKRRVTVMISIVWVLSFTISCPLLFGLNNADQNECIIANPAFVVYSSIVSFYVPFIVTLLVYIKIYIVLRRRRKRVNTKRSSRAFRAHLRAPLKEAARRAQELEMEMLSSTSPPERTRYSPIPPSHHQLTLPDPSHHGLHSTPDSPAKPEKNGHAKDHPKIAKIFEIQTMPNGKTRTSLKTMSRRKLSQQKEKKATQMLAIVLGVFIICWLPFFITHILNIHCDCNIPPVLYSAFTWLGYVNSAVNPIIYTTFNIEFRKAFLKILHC

Norepinephrine receptor = Norepinephrine receptor (Homo sapiens, UniProt P23975); assay: Lead Profiling Screen; type: binding; details: significant interaction
Sequence of Norepinephrine receptor (P23975 whole entry): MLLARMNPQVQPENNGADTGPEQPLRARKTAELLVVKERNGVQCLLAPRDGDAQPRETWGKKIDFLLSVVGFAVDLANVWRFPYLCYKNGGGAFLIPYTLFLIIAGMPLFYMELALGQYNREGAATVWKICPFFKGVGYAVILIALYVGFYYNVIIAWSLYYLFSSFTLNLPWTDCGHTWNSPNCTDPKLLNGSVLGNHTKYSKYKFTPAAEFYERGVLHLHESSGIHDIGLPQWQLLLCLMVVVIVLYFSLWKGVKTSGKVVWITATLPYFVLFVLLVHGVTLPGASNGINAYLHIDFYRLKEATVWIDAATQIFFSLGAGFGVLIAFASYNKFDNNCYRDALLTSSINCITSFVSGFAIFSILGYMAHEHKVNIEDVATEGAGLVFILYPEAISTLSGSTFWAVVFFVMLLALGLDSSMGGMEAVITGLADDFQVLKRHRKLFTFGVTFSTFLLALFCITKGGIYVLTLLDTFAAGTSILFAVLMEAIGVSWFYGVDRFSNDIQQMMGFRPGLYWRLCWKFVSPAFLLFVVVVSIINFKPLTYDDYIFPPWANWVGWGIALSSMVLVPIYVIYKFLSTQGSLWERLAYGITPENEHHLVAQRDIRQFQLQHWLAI

[9] = Protein binding in plasma; details: mouse

Sequence of Kir7.1 pore mutants (Homo sapiens, UniProt O60928, A161S) (O60928 whole entry A161S): as the sequence (O60928 whole entry T153C) above, with C153T, A161S counted along it

Oc1c(CN2CCC(Cc3ccccc3)CC2)cc(Cl)c2cccnc12 [VU714]
PPB (%Fu) Mouse [1]: 0.7%
Effect of mutation A161S on Kir7.1 inhibition (Kir7.1 pore mutants [2]): no effect
Effect of mutation T153C/WT on channel inhibition (Kir7.1 pore mutants [3]): increased channel inhibition
Effect of mutation L146V on Kir7.1 inhibition (Kir7.1 pore mutants [4]): no effect
Effect of double mutation E149Q and A150S on sensitivity (Kir7.1 pore mutants [5]): additive loss of VU714 sensitivity; also recorded: virtually eliminated block of the channel
Effect of mutation E149D on block (Kir7.1 pore mutants [5]): no effect on block
Effect of mutation I160M on Kir7.1 inhibition (Kir7.1 pore mutants [6]): no effect
Effect of mutation E149Q/M125R on sensitivity (Kir7.1 E149Q/M125R; 3 µM): partial, albeit significant (P<0.05), loss of sensitivity
IC50 (Kir7.1 E149Q/M125R; read-out: Kir7.1-M125R-E149Q IC50, patch clamp): 18.1 µM and ~18 µM
Kir1.1 (ROMK) IC50 (Tl+ flux) (Kir1.1): weakly inhibited
IC50 (Kir1.1; read-out: Kir1.1 (ROMK) IC50 (Tl+ flux)): 16 µM
PPB (%Fu) Human [7]: 0.5%
Kir Channel Selectivity (Fold) 3.1/3.2 (Kir3.1/3.2): >5 Fold
IC50 (Kir3.1/3.2; read-out: Kir3.1/3.2 IC50 (Tl+ flux)): > 30 µM
Kir Channel Selectivity (Fold) 2.3 (Kir2.3): >5 Fold
IC50 (Kir2.3; read-out: Kir2.3 IC50 (Tl+ flux)): > 30 µM

CC(C)OC(=O)NC1CCN(Cc2cc(Cl)c3cccnc3c2O)CC1 [Compound 19, iso-Propyl (1-((5-chloro-8-hydroxyquinolin-7-yl)methyl)piperidin-4-yl)carbamate]
Radioligand displacement, voltage-gated sodium channel [8]: > 50%
Radioligand displacement, L-type calcium channel (L-type calcium channel): > 50%
Kir Channel Selectivity (Fold) 3.1/3.2 (Kir3.1/3.2): at least 23 Fold
Kir Channel Selectivity (Fold) 3.1/3.2 (Kir3.1/3.2; listed as 19 (ML418)): >23 Fold
Kir Channel Selectivity (Fold) 2.3 (Kir2.3): at least 23 Fold
Kir Channel Selectivity (Fold) 2.3 (Kir2.3; listed as 19 (ML418)): >23 Fold
Radioligand displacement, Dopamine D2S receptor (Dopamine D2S receptor): > 50%
Radioligand displacement, Norepinephrine receptor (Norepinephrine receptor): > 50%
fraction unbound [9]: 0.114
